Columns and labels:
Aurora kinase B [1] = target: T1, Aurora kinase B (Homo sapiens, UniProt Q96GD4); assay: Inhibition of aurora B kinase (unknown origin) at 10 uM using ATP and SB2 substrate incubated at 37 degC for 2 hrs by kinase-Glo reagent based luminescent kinase assay
In short: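 Aurora B at 300 ng/well with ATP and peptide substrate SB2 at the optimized levels. DMSO was kept below 2% by volume. Activity was read by Kinase-Glo luminescence, which measures the ATP left after the reaction.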

Aurora kinase B [2] = target: T1, Aurora kinase B; assay: Inhibition of aurora B kinase (unknown origin) using ATP and SB2 substrate incubated at 37 degC for 2 hrs by kinase-Glo reagent based luminescent kinase assay
In short: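 Aurora B at 300 ng/well with ATP and peptide substrate SB2 at optimized levels, DMSO below 2% by volume. Kinase activity was quantified by Kinase-Glo luminescence of the ATP remaining after the reaction. The assay was validated with 48 enzyme-containing and 48 enzyme-free wells for the Z′-factor. IC50 values were derived from this luminescent assay.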

T1 sequence (Q96GD4 whole entry): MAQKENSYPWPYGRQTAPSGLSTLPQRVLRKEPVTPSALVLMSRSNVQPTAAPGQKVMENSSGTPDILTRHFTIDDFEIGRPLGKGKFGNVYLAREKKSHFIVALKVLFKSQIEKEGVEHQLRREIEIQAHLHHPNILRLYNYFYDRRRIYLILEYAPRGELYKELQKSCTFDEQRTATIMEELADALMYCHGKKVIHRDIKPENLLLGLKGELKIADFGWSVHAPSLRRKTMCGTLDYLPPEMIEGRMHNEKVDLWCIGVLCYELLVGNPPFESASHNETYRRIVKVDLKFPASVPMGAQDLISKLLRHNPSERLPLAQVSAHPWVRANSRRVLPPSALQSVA

C=CCC1C(=O)Nc2cc(NC(=S)Nc3ccccc3OC)c(N(CCC)CCC)cc21 (stereo not given)
inhibition (Aurora kinase B [1]): 35%

C=CCNC(=S)Nc1cc2c(cc1N(CCC)CCC)/C(=C/c1ccc3c(c1)OCO3)C(=O)N2
inhibition (Aurora kinase B [1]): 31%

Cc1cc(C)cc(Oc2cc3c(cc2NC(=O)Nc2ccc(OC(F)(F)F)cc2)NC(=O)C3Cc2ccccc2)c1 (stereo not given)
inhibition (Aurora kinase B [1]): < 30%

CCC/C=C1\C(=O)Nc2cc(NC(C)=O)c(N(CC)CC)cc21
inhibition (Aurora kinase B [1]): < 30%

COc1ccc(/C=C2\C(=O)Nc3cc(NC(C)=O)c(N4CCOCC4)cc32)cc1
inhibition (Aurora kinase B [1]): < 30%

C=CCC1C(=O)Nc2cc(NC(=O)Nc3ccc(F)cc3)c(N(CCC)CCC)cc21 (stereo not given)
inhibition (Aurora kinase B [1]): < 30%

O=C(Nc1ccc(C(F)(F)F)cc1)Nc1cc2c(cc1N1CCCC1)/C(=C/c1cccs1)C(=O)N2
inhibition (Aurora kinase B [1]): 47%

Cc1cc(C)cc(Oc2cc3c(cc2NS(=O)(=O)c2ccc(F)cc2)NC(=O)C3Cc2ccccc2)c1 (stereo not given)
inhibition (Aurora kinase B [1]): < 30%

CCCCC1C(=O)Nc2cc(NC(=O)Nc3ccc(F)cc3)c(N3CCOCC3)cc21 (stereo not given)
inhibition (Aurora kinase B [1]): < 30%

O=C1Cc2cc(N3CCOCC3)c(NC(=O)Nc3ccc(F)cc3)cc2N1
inhibition (Aurora kinase B [1]): < 30%

CC(=O)Nc1cc2c(cc1N1CCOCC1)/C(=C/c1ccco1)C(=O)N2
inhibition (Aurora kinase B [1]): < 30%

CCN(CC)c1cc2c(cc1NC(C)=O)NC(=O)/C2=C\c1cccs1
inhibition (Aurora kinase B [1]): < 30%

CCCCCCCNC(=O)Nc1cc2c(cc1N1CCN(C(=O)OCC)CC1)/C(=C/c1ccc[nH]1)C(=O)N2
inhibition (Aurora kinase B [1]): < 30%

CCCC1(C(=O)OCC)C(=O)Nc2cc(NC(=O)Nc3ccc(F)cc3)c(N3CCN(c4cccc(C)c4C)CC3)cc21 (stereo not given)
inhibition (Aurora kinase B [1]): < 30%

CCN(CC)c1cc2c(cc1NC(C)=O)NC(=O)/C2=C\c1ccccn1
inhibition (Aurora kinase B [1]): < 30%

O=C(Nc1ccc(C(F)(F)F)cc1)Nc1cc2c(cc1N1CCCC1)/C(=C/c1ccc[nH]1)C(=O)N2
IC50 (Aurora kinase B [2]): 1800 nM
inhibition (Aurora kinase B [1]): 97%

CCc1ccc(Oc2cc3c(cc2NS(=O)(=O)c2ccc(C)cc2)NC(=O)C3)cc1
inhibition (Aurora kinase B [1]): < 30%

C=CCNC(=S)Nc1cc2c(cc1Oc1cc(C)cc(C)c1)C(Cc1ccccc1)C(=O)N2 (stereo not given)
inhibition (Aurora kinase B [1]): < 30%

CCN(CC)c1cc2c(cc1NC(C)=O)NC(=O)/C2=C\c1ccc[nH]1
IC50 (Aurora kinase B [2]): 2500 nM
inhibition (Aurora kinase B [1]): 83%

O=C(Nc1ccc(F)cc1)Nc1cc2c(cc1N1CCOCC1)/C(=C/c1ccc(F)cc1)C(=O)N2
inhibition (Aurora kinase B [1]): 65%

O=C(Nc1ccc(F)cc1)Nc1cc2c(cc1N1CCOCC1)/C(=C/c1ccc3c(c1)OCO3)C(=O)N2
IC50 (Aurora kinase B [2]): 8200 nM

O=C(Nc1ccc(F)cc1)Nc1cc2c(cc1N1CCOCC1)/C(=C/c1ccc[nH]1)C(=O)N2
IC50 (Aurora kinase B [2]): 3300 nM

CCCC1(C(=O)OCC)C(=O)Nc2cc(NC(C)=O)c(N3CCN(c4cccc(C)c4C)CC3)cc21 (stereo not given)
inhibition (Aurora kinase B [1]): < 30%

From ChEMBL document CHEMBL3596117, “Identification of 3,5,6-substituted indolin-2-one's inhibitors of Aurora B by development of a luminescent kinase assay” (Bioorg Med Chem Lett, 2015)
